# High-throughput results deposited in PubChem BioAssay by Johns Hopkins Ion Channel Center.
# The list is not random: actives were taken first. Their share in the collection is about 3.7%.
# Kir21 inh = inhibitors of mouse Kir2.1 inward-rectifier potassium channel; HEK293-Kir2.1, FluxOR thallium flux fluorescence; stronger effect = lower value; AID 1672; P35561; B-score at 10 µM; 0.85% of 310,000 active;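 active means fluorescence ratio B-score at or below minus 3 SD of library scores, with starting-brightness B-score within 2 SD, cut at about -4.2 in these data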;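 further: channel flux triggered by added potassium and thallium sulfate stimulus; B-score of peak minus minimum fluorescence over baseline after thallium stimulus; more negative B-score means stronger Kir2.1 block with less thallium influx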
# KCNK9 inh = inhibitors of human KCNK9 two-pore domain potassium channel; Q9NPC2; HEK293 KCNK9, FluxOR thallium flux fluorescence; stronger effect = lower value; B-score at 10 µM; 1.2% of 310,000 active; AID 488922;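 active means ratio B-score over 3 SD below the library mean, with starting fluorescence within 5 SD of its mean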;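 further: negative B-score means less thallium flux so channel inhibition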
# KCNK3 inh = human KCNK3 channel inhibition, primary screen. O14649. CHO-KCNK3 thallium flux, FluxOR fluorescence; stronger effect = lower value. B-score at 10 µM. 0.84% of 340,000 active. AID 602410;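 active means B-score under library mean minus 4 SD, starting fluorescence ratio at most library mean plus 5 SD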;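 further: more negative B-score means stronger inhibition of thallium flux through KCNK3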
# KCNQ1 block = human KCNQ1 channel inhibition. CHO-K1 KCNQ1, FluxOR thallium flux fluorescence; stronger effect = higher value. B-score at 10 µM. P51787. AID 2642. 1.3% of 310,000 active;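 active means compounds whose thallium flux B-score, printed positive for inhibition, exceeds three library SD while starting fluorescence stays within three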;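 further: channel opened by potassium depolarization with thallium stimulus after 20 min compound exposure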
# hERG rescue = hERG (human) protection from proarrhythmic block | activation (rescue from dofetilide block), less the hit threshold, % at 10 µM | 0.51% of 310,000 active | CHO-hERG, FluxOR thallium flux, dofetilide IC70 present | Q12809;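 active means activation above the mean of controls blocked by dofetilide plus 5 SD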;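 further: thallium influx through hERG after potassium depolarization seen as dye fluorescence rise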
# KCNQ1 act = human KCNQ1 channel potentiation or activation | P51787 | CHO-K1 KCNQ1, thallium flux FluxOR fluorescence; stronger effect = higher value | B-score at 10 µM | 0.35% of 310,000 active;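 active means fluorescence ratio B-score, a plate-corrected score, at least three library SD, with initial intensity B-score within 5 SD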
#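 Assay system: CHO-K1 cells stably expressing KCNQ1; Medium: assay buffer with matched DMSO; Also added: K+/Tl+ depolarizing stimulus; Dosing: single dose; Timing: dye 90 min, compound 20 min, room temperature; Measured by: kinetic FluxOR thallium fluorescence, 10-s 1-Hz baseline, 110-s post-stimulus read; Read-out: peak-minus-minimum fluorescence over initial fluorescence, negative-control normalized, B-scored.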
# KCNQ1 inh valid = confirmation of human KCNQ1 potassium channel inhibitors; shares compounds with KCNQ1 block; KCNQ1 cell line, FluxOR thallium flux fluorescence; inhibition, % at 10 µM; 93% of 1,600 active; AID 588353;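 active means primary screen active, with duplicate mean exceeding buffer control mean plus 3 SD of buffer wells, cut at about 28% in these data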;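 further: 0% = buffer control ratio and 100% = XE991 inhibitor control ratio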
# CHO Tl flux = activity in parental CHO cells lacking KCNQ1; shares compounds with KCNQ1 block; parental CHO-K1, FluxOR thallium flux fluorescence ratio; stronger effect = lower value; zero means no signal rise above baseline; fluorescence ratio (Tl flux) at 10 µM; 21% of 1,600 active; AID 588366;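 active means mean of duplicate thallium-flux fluorescence ratios in parental host cells more than 5 SD below the buffer control mean, cut at about 0.38 in these data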;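 further: ratio is peak minus minimum fluorescence divided by baseline fluorescence; actives read low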
# KCNQ1 ephys val = human KCNQ1 inhibition validated by electrophysiology. shares compounds with KCNQ1 block. KCNQ1-CHO cells, automated patch clamp current. calls only at 10 µM. 20% of 490 active. AID 624120;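 active means KCNQ1 current drop exceeding 3 SD of negative control wells, seen in both duplicate runs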;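 further: steady state current during a 2 s step from -80 to +40 mV; negative values mean current inhibition and positive values mean potentiation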
# KCNQ2 inh = selectivity of KCNQ1 inhibitors: inhibition of rat KCNQ2 channel; shares compounds with KCNQ1 block; KCNQ2 cells, FluxOR thallium flux fluorescence; inhibition, % at 10 µM; 71% of 1,600 active; AID 651746;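 active means mean percent inhibition of the KCNQ2 thallium signal more than 5 SD above the buffer-only control wells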;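 further: KCNQ2 expressed in CHO cells; 0% = buffer control wells and 100% = XE-991 inhibitor control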
# Target sequence (O88943 whole entry, looked up): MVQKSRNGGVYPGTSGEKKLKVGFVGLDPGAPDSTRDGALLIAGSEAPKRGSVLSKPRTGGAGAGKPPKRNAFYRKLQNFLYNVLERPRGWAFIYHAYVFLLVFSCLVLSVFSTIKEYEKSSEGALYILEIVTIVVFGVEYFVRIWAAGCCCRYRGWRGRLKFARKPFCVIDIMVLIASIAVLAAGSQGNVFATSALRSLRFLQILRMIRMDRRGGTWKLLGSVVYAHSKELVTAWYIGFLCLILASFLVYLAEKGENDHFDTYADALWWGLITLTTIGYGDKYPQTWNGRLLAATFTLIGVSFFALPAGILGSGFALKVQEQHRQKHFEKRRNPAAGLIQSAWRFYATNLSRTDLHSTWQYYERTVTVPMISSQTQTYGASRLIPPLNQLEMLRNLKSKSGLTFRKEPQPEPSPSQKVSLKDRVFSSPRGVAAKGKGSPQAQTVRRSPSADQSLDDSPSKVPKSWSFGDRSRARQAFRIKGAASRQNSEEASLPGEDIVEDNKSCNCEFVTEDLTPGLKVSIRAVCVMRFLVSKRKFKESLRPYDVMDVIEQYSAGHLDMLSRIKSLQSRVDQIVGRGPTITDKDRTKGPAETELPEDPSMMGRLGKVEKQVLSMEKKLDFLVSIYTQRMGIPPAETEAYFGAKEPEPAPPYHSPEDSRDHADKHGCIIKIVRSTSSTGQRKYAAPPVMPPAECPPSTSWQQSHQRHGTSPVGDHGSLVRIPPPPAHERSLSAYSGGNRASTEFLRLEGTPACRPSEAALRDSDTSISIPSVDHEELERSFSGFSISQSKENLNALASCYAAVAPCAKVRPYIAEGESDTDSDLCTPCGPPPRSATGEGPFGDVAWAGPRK
# KCNQ1 KCNE1 spec = selectivity of KCNQ1 inhibitors: inhibition of human KCNQ1/KCNE1 channel; 77% of 1,600 active; KCNQ1/KCNE1 cells, FluxOR thallium flux fluorescence; AID 652147; inhibition, % at 10 µM; shares compounds with KCNQ1 block;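 active means mean percent inhibition of duplicate wells above the buffer-only control mean plus 3 SD of those controls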;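 further: 0% = buffer only wells and 100% = XE-991 inhibitor control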
# * hit, by the source's call; i = inactive; . = not tested or not shown; + = active, no number.
SMILES,Kir21 inh,KCNK9 inh,KCNK3 inh,KCNQ1 block,hERG rescue,KCNQ1 act,KCNQ1 inh valid,CHO Tl flux,KCNQ2 inh,KCNQ1 KCNE1 spec,others
CCOc1ccc(-n2cc(-c3ccccc3)c3c(N4CCOCC4)ncnc32)cc1,0.27,i,i,i,-14,i,.,.,.,.,
Fc1ccc(CCNC(=S)Nc2ccc(F)c(Cl)c2)cc1,-3.7,i,i,9*,-25,i,48*,0.58,i,i,
CC(C)Cn1c(N)c(C(=O)COC(=O)Cc2cccc(C(F)(F)F)c2)c(=O)n(C)c1=O,-0.12,i,i,i,-23,i,.,.,.,.,
COc1ccc(Nc2nc(N3CCCCC3)c3ccccc3n2)cc1,-1.1,i,i,14*,-28,i,139*,0.4,103%*,122%*,KCNQ1 ephys val=i
CSC1=C(C#N)C(c2ccccc2Cl)C2=C(N1)c1ccccc1C2=O (stereo not given),-1.6,i,i,i,-19,i,.,.,.,.,
COc1ccc(NC(=O)CCCOc2ccc(Cl)c(C)c2)cc1S(=O)(=O)N1CCOCC1,.,.,i,.,.,.,.,.,.,.,
Cc1cc(Cl)ccc1OCC(=O)NN1C(=O)C2C3C=CC(C3)C2C1=O (stereo not given),0.22,i,i,i,-5,i,.,.,.,.,
CN(CC(=O)Nc1ccc(OC(F)(F)F)cc1)C(=O)c1ccccc1SCC(=O)N1CCCC1,.,.,i,.,.,.,.,.,.,.,
Cc1sc(NC(=O)c2cc(-c3ccccc3)nc3ccccc23)c(C(N)=O)c1C,-3.1,i,i,6*,-6,i,97*,0.46,100%*,140%*,KCNQ1 ephys val=i
O=C(Nc1cccnc1)Nc1ccc(F)c(Cl)c1,0.71,i,i,6*,-19,i,0,0.56,i,i,
Cc1cc2c(NC(=O)Nc3ccc(C(C)(C)C)cc3)cccc2nn1,1.9,i,i,7*,-19,i,118*,0.45,81%*,68%*,KCNQ1 ephys val=i
COc1ccc(-c2csc(NC(=O)c3ccccc3NS(=O)(=O)c3ccc(F)c(F)c3)n2)cc1,-0.67,-6.8*,i,6*,-30,i,64*,0.53,i,92%*,
Cn1c(N)c(C(=O)CSc2nc(C3CC3)n(-c3ccccc3)n2)c(=O)[nH]c1=O,.,.,i,.,.,.,.,.,.,.,
O=C(Nc1cccc(C(F)(F)F)c1)c1csc(-c2ccncc2)n1,1.4,i,i,i,-10,i,.,.,.,.,
COc1ccccc1N1C(=O)c2cccc3c(N(C)CCO)ccc(c23)C1=O,-6.5,i,i,7*,-20,i,100*,0.27*,i,i,
COC(=O)c1ccc([C@H](NC(=O)c2ccco2)[C@]2(C)C[C@H]2C2CCCCC2)cc1,-0.17,i,i,6*,-7,i,122*,0.34*,107%*,168%*,
Cc1[nH]n(-c2ccccc2)c(=O)c1N=Nc1c(O)cc(S(=O)(=O)N(C)C)c2ccccc12,-0.42,i,i,10*,-24,i,124*,0.47,72%*,i,KCNQ1 ephys val=i
